Tests used:
Format in all cases: cell-based
[1] = molecular target: T1, Peroxisome proliferator-activated receptor gamma coactivator 1-alpha (Homo sapiens) (UniProt Q9UBK2); assay: Activation of PGC1alpha transcriptional activity (unknown origin) expressed in HEK293 cells at 20 uM after overnight incubation by luciferase reporter gene assay relative to control
T1 sequence (whole entry): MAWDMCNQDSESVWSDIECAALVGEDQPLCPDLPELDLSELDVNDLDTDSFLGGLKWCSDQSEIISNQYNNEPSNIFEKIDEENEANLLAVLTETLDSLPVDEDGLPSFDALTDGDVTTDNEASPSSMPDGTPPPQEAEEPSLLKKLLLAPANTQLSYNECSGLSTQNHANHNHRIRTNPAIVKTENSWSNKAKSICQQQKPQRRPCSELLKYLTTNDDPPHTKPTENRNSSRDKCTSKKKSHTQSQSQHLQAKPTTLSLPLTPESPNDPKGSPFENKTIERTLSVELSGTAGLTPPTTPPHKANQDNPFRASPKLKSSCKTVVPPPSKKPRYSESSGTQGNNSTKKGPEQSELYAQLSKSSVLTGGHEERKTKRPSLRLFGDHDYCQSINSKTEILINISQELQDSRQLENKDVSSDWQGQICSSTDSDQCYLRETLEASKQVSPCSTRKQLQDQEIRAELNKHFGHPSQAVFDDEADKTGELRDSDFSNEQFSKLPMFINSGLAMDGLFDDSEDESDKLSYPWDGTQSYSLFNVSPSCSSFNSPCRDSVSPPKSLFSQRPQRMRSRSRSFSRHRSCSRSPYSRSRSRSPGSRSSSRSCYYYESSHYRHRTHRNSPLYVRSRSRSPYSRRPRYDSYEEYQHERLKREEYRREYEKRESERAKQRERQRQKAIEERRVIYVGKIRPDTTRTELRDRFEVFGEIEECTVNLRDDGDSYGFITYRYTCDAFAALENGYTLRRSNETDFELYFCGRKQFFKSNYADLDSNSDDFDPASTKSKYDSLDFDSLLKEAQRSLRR
How it was run: (§1)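 HEK293 cells stably carrying a luciferase reporter driven by the PGC-1α promoter, grown in high-glucose DMEM with 10% FBS, penicillin and streptomycin at 37 °C in 5% CO2. About 2800 cells per well; after 24 h, compound added at final 10 or 20 μM, or forskolin 5 μM or dexamethasone 100 nM, with equal DMSO as blank. Incubated overnight, then luciferase substrate added and luminescence read. Values normalized to DMSO (100%), mean ± SEM, Student's t test.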

[2] = molecular target: T1, Peroxisome proliferator-activated receptor gamma coactivator 1-alpha (Homo sapiens); assay: Activation of PGC1alpha transcriptional activity (unknown origin) expressed in HEK293 cells at 10 uM after overnight incubation by luciferase reporter gene assay relative to control; how it was run: as §1
[3] = molecular target: T1, Peroxisome proliferator-activated receptor gamma coactivator 1-alpha (Homo sapiens); assay: Activation of PGC1alpha transcriptional activity (unknown origin) expressed in HEK293 cells at 5 uM after overnight incubation by luciferase reporter gene assay relative to control; how it was run: as §1
[4] = molecular target: T1, Peroxisome proliferator-activated receptor gamma coactivator 1-alpha (Homo sapiens); assay: Activation of PGC1alpha transcriptional activity (unknown origin) expressed in HEK293 cells at 5 uM after 24 hrs by luciferase reporter gene assay relative to control
[5] = molecular target: T1, Peroxisome proliferator-activated receptor gamma coactivator 1-alpha (Homo sapiens); assay: Activation of PGC1alpha transcriptional activity (unknown origin) expressed in HEK293 cells at 100 nM after 24 hrs by luciferase reporter gene assay relative to control; how it was run: as §1
[6] = molecular target: T1, Peroxisome proliferator-activated receptor gamma coactivator 1-alpha (Homo sapiens); assay: Activation of PGC1alpha transcriptional activity (unknown origin) expressed in HEK293 cells at 100 nM after overnight incubation by luciferase reporter gene assay relative to control; how it was run: as §1

Compound | Activity [1] | Activity [2] | further results
C[C@H](CC[C@@H](O[C@@H]1O[C@H](CO)[C@@H](O)[C@H](O)[C@H]1O[C@@H]1O[C@H](CO)[C@@H](O)[C@H](O)[C@H]1O)C(C)(C)O)[C@H]1CC[C@@]2(C)[C@@H]3C(=O)C=C4[C@@H](CC[C@H](O[C@@H]5O[C@H](CO[C@@H]6O[C@H](CO)[C@@H](O)[C@H](O)[C@H]6O)[C@@H](O)[C@H](O)[C@H]5O)C4(C)C)[C@]3(C)[C@H](O)C[C@]12C | 126% | 105% | 
C=C[C@@]1(C)CC(=O)[C@]2(O)[C@@]3(C)[C@@H](O)CCC(C)(C)[C@@H]3[C@H](O)[C@H](OC(C)=O)[C@@]2(C)O1 |  |  | Activity [3]: 145%; fold change (FC) [4]: 1.4
C[C@@H]1C[C@H]2[C@@H]3CCC4=CC(=O)C=C[C@]4(C)[C@@]3(F)[C@@H](O)C[C@]2(C)[C@@]1(O)C(=O)CO |  |  | fold change (FC) [5]: 1.7; Activity [6]: 172%

Second part, led by results:

Activity [1] | Activity [2] | Compound | further results
132% | 129% | C[C@H](CC[C@@H](O[C@@H]1O[C@H](CO)[C@@H](O)[C@H](O)[C@H]1O[C@@H]1O[C@H](CO)[C@@H](O)[C@H](O)[C@H]1O)C(C)(C)O)[C@H]1CC[C@@]2(C)[C@@H]3CC=C4[C@@H](CC[C@H](O[C@@H]5O[C@H](CO[C@@H]6O[C@H](CO)[C@@H](O)[C@H](O)[C@H]6O)[C@@H](O)[C@H](O)[C@H]5O)C4(C)C)[C@]3(C)C(=O)C[C@]12C | 
122% | 97.8% | C[C@H](CC[C@@H](O[C@@H]1O[C@H](CO)[C@@H](O)[C@H](O)[C@H]1O[C@@H]1O[C@H](CO)[C@@H](O)[C@H](O)[C@H]1O)C(C)(C)O)[C@H]1CC[C@@]2(C)[C@@H]3C(=O)C=C4[C@@H](CC[C@H](O[C@@H]5O[C@H](CO)[C@@H](O)[C@H](O)[C@H]5O)C4(C)C)[C@]3(C)[C@H](O)C[C@]12C | 
123% | 107% | C[C@H](CC[C@@H](O[C@@H]1O[C@H](CO)[C@@H](O)[C@H](O)[C@H]1O[C@@H]1O[C@H](CO)[C@@H](O)[C@H](O)[C@H]1O)C(C)(C)O)[C@H]1CC[C@@]2(C)[C@@H]3CC=C4[C@@H](CC[C@H](O[C@@H]5O[C@H](CO)[C@@H](O)[C@H](O)[C@H]5O)C4(C)C)[C@]3(C)C(=O)C[C@]12C | 
